Laboratory results: ChEMBL document CHEMBL1157623, “Benzyl 1,2,3,5,11,11a-hexahydro-3,3-dimethyl-1-oxo-6H-imidazo[3',4':1,2]pyridin[3,4-b]indole-2-substituted acetates: One-pot-preparation, anti-tumor activity, docking toward DNA and 3D QSAR analysis” (Bioorg Med Chem, 2010)

What was measured:
[1] = Lipophilicity, log K at 10 uM after 40 mins by HPLC analysis; format: physicochemical
In short: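 Sample at 10^-5 M analysed by reversed-phase C18 HPLC, eluted with CH3OH/H2O 0.7/0.3 at 1 mL/min for 40 min, UV detection at 254.8 nm. Retention time tR recorded; acetone peak taken as t0 (1.591 min). Log K = Log[(tR − t0)/t0].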

A549 = assay: Antiproliferative activity against human A549 cells after 3 days by sulforhodamine B assay; format: functional, cell-based; conditions: A549, 72 h
In short: (§1)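 Freshly trypsinized cells seeded at 5000 per well; compounds added from DMSO-diluted stock at 60, 6, 0.6, 0.06 and 0.006 µM. After 3 days, attached cells were fixed with cold 10% trichloroacetic acid, stained with 0.4% sulforhodamine B, the bound dye solubilized, and absorbance read at 562 nm. IC50 is the concentration reducing cell growth by 50%, averaged from at least three independent determinations.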

PC-3 = assay: Antiproliferative activity against human PC3 cells after 3 days by sulforhodamine B assay; format: functional, cell-based; conditions: PC-3, 72 h; in short: as §1
MCF7 = assay: Antiproliferative activity against human MCF7 cells after 3 days by sulforhodamine B assay; format: functional, cell-based; conditions: MCF7, 72 h; in short: as §1
KB = assay: Antiproliferative activity against human KB cells after 3 days by sulforhodamine B assay; format: functional, cell-based; conditions: 72 h; in short: as §1
[2] = Antiproliferative activity against human KBVIN cells after 3 days by sulforhodamine B assay; format: functional, cell-based; conditions: 72 h; in short: as §1
CCRF S-180 [3] = assay: Antitumor activity against mouse S180 cells xenografted in ICR mouse assessed as tumor weight at 1 mg/kg, ip administered 24 hrs after tumor implantation daily for 7 consecutive days measured after 24 hrs of last dose (Rvb=1.602 +/- 0.391 g); format: functional; conditions: route intraperitoneal
Mus musculus [4] = assay: Toxicity in ICR mouse xenografted with mouse S180 cells assessed as femur weight at 1 mg/kg, ip administered 24 hrs after tumor implantation daily for 7 consecutive days measured after 24 hrs of last dose (Rvb=0.056 +/- 0.006 g); format: organism-based, CCRF S-180; design: dose 1 mg/kg, route intraperitoneal; conditions: in vivo
Mus musculus [5] = assay: Neurotoxicity in ICR mouse assessed as occurrence of neurotoxic behavior at 10 to 500 mg/kg, ip measured up to 7 days post dose; format: toxicity, organism-based; design: dose 10-500 mg/kg, route intraperitoneal; conditions: in vivo, 168 h
In short: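 Healthy ICR mice, 10–12 weeks old, 12 per group (six male, six female), fasted overnight with water available. Single ip injection of 10, 100 or 500 mg/kg in 0.2 mL 0.9% saline. Monitored continuously up to 7 days for abnormal behavior (tremor, twitch, jumping, tetanus, supination) or death. Sacrificed on day 7; heart, liver and kidneys checked macroscopically.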

Mus musculus [6] = assay: Toxicity in ICR mouse assessed as change in heart weight at 10 to 500 mg/kg, ip measured on day 7 post dose by necroscopy; format: organism-based; design: dose 10-500 mg/kg, route intraperitoneal; conditions: in vivo
Mus musculus [7] = assay: Toxicity in ICR mouse assessed as change in liver weight at 10 to 500 mg/kg, ip measured on day 7 post dose by necroscopy; format: organism-based; design: dose 10-500 mg/kg, route intraperitoneal; conditions: in vivo
Mus musculus [8] = assay: Toxicity in ICR mouse assessed as change in kidney weight at 10 to 500 mg/kg, ip measured on day 7 post dose by necroscopy; format: organism-based; design: dose 10-500 mg/kg, route intraperitoneal; conditions: in vivo
Mus musculus [9] = assay: Toxicity in ICR mouse assessed as mortality up to 500 mg/kg, ip measured after 7 days post dose; format: organism-based; design: dose 500 mg/kg, route intraperitoneal; conditions: in vivo, 168 h
In short: (§2)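 ICR mice, 10–12 weeks old, of both sexes (six males and six females, 12 per group), housed at 21 °C and fasted overnight with water available. They received a single ip injection of 10, 100 or 500 mg/kg in 0.2 mL 0.9% saline. Mice were watched continuously for 7 days for neurotoxic behaviour or death, then killed on day 7 and checked macroscopically (heart, liver, kidneys). LD50 was estimated graphically.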

[10] = Toxicity in ip dosed ICR mouse measured after 7 days post dose; format: organism-based; conditions: in vivo; in short: as §2
Mus musculus [11] = assay: Toxicity in ICR mouse xenografted with mouse S180 cells assessed as body weight at 1 mg/kg, ip administered 24 hrs after tumor implantation daily for 7 consecutive days measured after 24 hrs of last dose (Rvb=33.3 +/- 2.32 g); format: organism-based, CCRF S-180; design: dose 1 mg/kg, route intraperitoneal; conditions: in vivo
Mus musculus [12] = assay: Toxicity in ICR mouse xenografted with mouse S180 cells assessed as heart weight at 1 mg/kg, ip administered 24 hrs after tumor implantation daily for 7 consecutive days measured after 24 hrs of last dose (Rvb=0.17 +/- 0.01 g); format: organism-based, CCRF S-180; design: dose 1 mg/kg, route intraperitoneal; conditions: in vivo
Mus musculus [13] = assay: Toxicity in ICR mouse xenografted with mouse S180 cells assessed as brain weight at 1 mg/kg, ip administered 24 hrs after tumor implantation daily for 7 consecutive days measured after 24 hrs of last dose (Rvb=0.31 +/- 0.01 g); format: organism-based, CCRF S-180; design: dose 1 mg/kg, route intraperitoneal; conditions: in vivo
Mus musculus [14] = assay: Toxicity in ICR mouse xenografted with mouse S180 cells assessed as liver weight at 1 mg/kg, ip administered 24 hrs after tumor implantation daily for 7 consecutive days measured after 24 hrs of last dose (Rvb=2.36 +/- 0.20 g); format: organism-based, CCRF S-180; design: dose 1 mg/kg, route intraperitoneal; conditions: in vivo
Mus musculus [15] = assay: Toxicity in ICR mouse xenografted with mouse S180 cells assessed as spleen weight at 1 mg/kg, ip administered 24 hrs after tumor implantation daily for 7 consecutive days measured after 24 hrs of last dose (Rvb=0.22 +/- 0.04 g); format: organism-based, CCRF S-180; design: dose 1 mg/kg, route intraperitoneal; conditions: in vivo
Mus musculus [16] = assay: Toxicity in ICR mouse xenografted with mouse S180 cells assessed as kidney weight at 1 mg/kg, ip administered 24 hrs after tumor implantation daily for 7 consecutive days measured after 24 hrs of last dose (Rvb=0.23 +/- 0.02 g); format: organism-based, CCRF S-180; design: dose 1 mg/kg, route intraperitoneal; conditions: in vivo
CCRF S-180 [17] = assay: Antitumor activity against mouse S180 cells xenografted in ICR mouse assessed as tumor weight at 0.1 mg/kg, ip administered 24 hrs after tumor implantation daily for 7 consecutive days measured after 24 hrs of last dose (Rvb=1.602 +/- 0.391 g); format: functional; conditions: route intraperitoneal
CCRF S-180 [18] = assay: Antitumor activity against mouse S180 cells xenografted in ICR mouse assessed as tumor weight at 0.01 mg/kg, ip administered 24 hrs after tumor implantation daily for 7 consecutive days measured after 24 hrs of last dose (Rvb=1.602 +/- 0.391 g); format: functional; conditions: route intraperitoneal
CCRF S-180 [19] = assay: Antitumor activity against mouse S180 cells xenografted in ip dosed ICR mouse assessed as decrease in tumor weight administered 24 hrs after tumor implantation daily for 7 consecutive days measured after 24 hrs of last dose; format: functional, organism-based

log K [1]	IC50 (A549) [µM]	IC50 (PC-3) [µM]	IC50 (MCF7) [µM]	IC50 (KB) [µM]	Compound	IC50 [2] [µM]	Activity (CCRF S-180 [3]) [g]	further results
0.92	30.6	7.06	14.7	41.1	CC(C)C[C@@H](C(=O)OCc1ccccc1)N1C(=O)[C@@H]2Cc3c([nH]c4ccccc34)CN2C1(C)C	32.5	2.05	–
1.02	23.3	13.9	19.8	38.2	CC1(C)N2Cc3[nH]c4ccccc4c3C[C@H]2C(=O)N1[C@@H](COCc1ccccc1)C(=O)OCc1ccccc1	42.3	1.793	–
0.44	59.1	48	57	60.3	C[C@@H](C(=O)OCc1ccccc1)N1C(=O)[C@@H]2Cc3c([nH]c4ccccc34)CN2C1(C)C	55.7	1.418	–
1.05	35.3	40.6	43	46.4	CC1(C)N2Cc3[nH]c4ccccc4c3C[C@H]2C(=O)N1[C@@H](Cc1ccccc1)C(=O)OCc1ccccc1	41.1	1.6	–
0.16	39.6	17	20.2	43.5	CC1(C)N2Cc3[nH]c4ccccc4c3C[C@H]2C(=O)N1[C@@H](CC(N)=O)C(=O)OCc1ccccc1	50.1	1.604	–
1.05	33.6	35.4	37	40	CC1(C)N2Cc3[nH]c4ccccc4c3C[C@H]2C(=O)N1[C@@H](CCC(=O)OCc1ccccc1)C(=O)OCc1ccccc1	37.9	1.578	–
–	–	–	–	–	COc1cccc2c1C(=O)c1c(O)c3c(c(O)c1C2=O)C[C@@](O)(C(=O)CO)C[C@@H]3O[C@H]1C[C@H](N)[C@H](O)[C@H](C)O1 [DOXORUBICIN]	–	0.817	Activity (Mus musculus [4]): 0.046 g; Activity (Mus musculus [11]): 27.28 g; Activity (Mus musculus [12]): 0.15 g; Activity (Mus musculus [13]): 0.32 g; Activity (Mus musculus [14]): 2 g; Activity (Mus musculus [15]): 0.11 g; Activity (Mus musculus [16]): 0.19 g
0.87	8.34	4.24	4.61	32.9	CC1(C)N2Cc3[nH]c4ccccc4c3C[C@H]2C(=O)N1[C@@H](CCCCNC(=O)OCc1ccccc1)C(=O)OCc1ccccc1	30.6	1.613	–
0.73	44.9	8.47	33.7	52	CC(C)[C@@H](C(=O)OCc1ccccc1)N1C(=O)[C@@H]2Cc3c([nH]c4ccccc34)CN2C1(C)C	52.2	2.003	–
0.25	38.4	10	20.4	42.1	CC1(C)N2Cc3[nH]c4ccccc4c3C[C@H]2C(=O)N1[C@@H](CCC(N)=O)C(=O)OCc1ccccc1	40	1.696	–
0.8	43.6	10.3	21.1	50.1	CCC(C)[C@@H](C(=O)OCc1ccccc1)N1C(=O)[C@@H]2Cc3c([nH]c4ccccc34)CN2C1(C)C (stereo partly specified)	50.9	2.846	–

Compound	log K [1]	IC50 (A549) [µM]	IC50 (PC-3) [µM]	IC50 (MCF7) [µM]	IC50 (KB) [µM]	IC50 [2] [µM]	Activity (CCRF S-180 [3]) [g]	further results
CC1(C)N(CC(=O)OCc2ccccc2)C(=O)[C@@H]2Cc3c([nH]c4ccccc34)CN21	0.32	7.92	9.98	10.4	22.5	12.2	0.916	Activity (Mus musculus [4]): 0.055 g; Activity (Mus musculus [5]): Non-toxic; Activity (Mus musculus [6]): Non-toxic; Activity (Mus musculus [7]): Non-toxic; Activity (Mus musculus [8]): Non-toxic; Activity (Mus musculus [9]): Non-toxic; LD50 at 168 h [10]: > 500 mg/kg; Activity (Mus musculus [11]): 33.75 g; Activity (Mus musculus [12]): 0.16 g; Activity (Mus musculus [13]): 0.3 g; Activity (Mus musculus [14]): 2.25 g; Activity (Mus musculus [15]): 0.24 g; Activity (Mus musculus [16]): 0.22 g
CC1(C)N2Cc3[nH]c4ccccc4c3C[C@H]2C(=O)N1[C@@H](CC(=O)OCc1ccccc1)C(=O)OCc1ccccc1	0.96	0.15	0.04	7.01	36.3	38.6	0.746	Activity (Mus musculus [4]): 0.057 g; Activity (Mus musculus [5]): Non-toxic; Activity (Mus musculus [6]): Non-toxic; Activity (Mus musculus [7]): Non-toxic; Activity (Mus musculus [8]): Non-toxic; Activity (Mus musculus [9]): Non-toxic; LD50 at 168 h [10]: > 500 mg/kg; Activity (CCRF S-180 [17]): 1.013 g; Activity (CCRF S-180 [18]): 1.305 g; Activity (CCRF S-180 [19]): Dose-dependent effect; Activity (Mus musculus [11]): 33.37 g; Activity (Mus musculus [12]): 0.17 g; Activity (Mus musculus [13]): 0.31 g; Activity (Mus musculus [14]): 2.26 g; Activity (Mus musculus [15]): 0.24 g; Activity (Mus musculus [16]): 0.23 g
CC1(C)N2Cc3[nH]c4ccccc4c3C[C@H]2C(=O)N1[C@@H](Cc1ccc(O)cc1)C(=O)OCc1ccccc1	0.49	0.12	0.69	4.44	18	8.35	1.046	Activity (Mus musculus [4]): 0.056 g; Activity (Mus musculus [5]): Non-toxic; Activity (Mus musculus [6]): Non-toxic; Activity (Mus musculus [7]): Non-toxic; Activity (Mus musculus [8]): Non-toxic; Activity (Mus musculus [9]): Non-toxic; LD50 at 168 h [10]: > 500 mg/kg; Activity (Mus musculus [11]): 35.85 g; Activity (Mus musculus [12]): 0.16 g; Activity (Mus musculus [13]): 0.32 g; Activity (Mus musculus [14]): 2.35 g; Activity (Mus musculus [15]): 0.23 g; Activity (Mus musculus [16]): 0.23 g
